Test results as given in ChEMBL document CHEMBL2396515, “Quercetin-POC conjugates: Differential stability and bioactivity profiles between breast cancer (MCF-7) and colorectal carcinoma (HCT116) cell lines” (Bioorg Med Chem, 2013).
Active and inactive are the calls of the source. The rule behind the calls is not given here.

Legend:
MCF7 [1] = test: Cytotoxicity against human MCF7 cells at 1 to 100 uM after 12 hrs by MTT assay; type: functional, cell-based
In short: (§1)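 MCF-7 or HCT116 cells were seeded at 5×10^3 per well in DMEM with 10% FBS and grown 1 day at 37 °C, 5% CO2. Compounds in 1% DMSO were added at 1, 5, 10, 50, 100 or 250 µM. Viability was read by MTT after 12 h; each assay was done three times.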

MCF7 [2] = test: Drug metabolism in human MCF7 cells assessed as 3-O-POC-Q level at 30 uM after 12 hrs by HPLC analysis; type: ADME, cell-based; details: mcf7, 12 h
In short: (§2)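 MCF-7 or HCT116 cells were seeded at 2×10^5 per well and grown 24 h at 37 °C, 5% CO2, then given 30 µM conjugate. At 1, 3, 6 and 12 h cells were PBS-washed, trypsinized, sonicated and filtered. Lysates were run on C18 HPLC (UV 340 nm). Each species is reported as a percentage of integrated peak area; peaks were identified by MALDI-TOF MS.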

MCF7 [3] = test: Drug metabolism in human MCF7 cells assessed as quercetin-glucuronide level at 30 uM after 12 hrs by HPLC analysis; type: ADME, cell-based; details: mcf7, 12 h; in short: as §2
MCF7 [4] = test: Drug metabolism in human MCF7 cells assessed as quercetin sulfate level at 30 uM after 1 hr by HPLC analysis; type: ADME, cell-based; details: mcf7, 1 h; in short: as §2
HCT-116 [5] = test: Drug metabolism in human HCT116 cells assessed as 7-O-POC-Q level at 30 uM after 12 hrs by HPLC analysis; type: ADME, cell-based; details: hct-116, 12 h; in short: as §2
MCF7 [6] = test: Drug metabolism in human MCF7 cells assessed as quercetin sulfate level at 30 uM after 12 hrs by HPLC analysis; type: ADME, cell-based; details: mcf7, 12 h; in short: as §2
MCF7 [7] = test: Drug metabolism in human MCF7 cells assessed as 7-O-POC-Q level at 30 uM after 12 hrs by HPLC analysis; type: ADME, cell-based; details: mcf7, 12 h; in short: as §2
HCT-116 [8] = test: Drug metabolism in human HCT116 cells assessed as 7-O-POC-Q level at 30 uM after 1 hr by HPLC analysis; type: ADME, cell-based; details: hct-116, 1 h; in short: as §2
HCT-116 [9] = test: Drug metabolism in human HCT116 cells assessed as 7-O-POC-Q level at 30 uM after 6 hrs by HPLC analysis; type: ADME, cell-based; details: hct-116, 6 h; in short: as §2
HCT-116 [10] = test: Drug metabolism in human HCT116 cells assessed as 7-O-POC-Q level at 30 uM after 3 hrs by HPLC analysis; type: ADME, cell-based; details: hct-116, 3 h; in short: as §2
HCT-116 [11] = test: Drug metabolism in human HCT116 cells assessed as quercetin-glucuronide level at 30 uM after 1 hr by HPLC analysis; type: ADME, cell-based; details: hct-116, 1 h; in short: as §2
HCT-116 [12] = test: Drug metabolism in human HCT116 cells assessed as quercetin sulfate level at 30 uM after 3 hrs by HPLC analysis; type: ADME, cell-based; details: hct-116, 3 h; in short: as §2
[13] = Metabolic stability in human MCF7 cells assessed as compound remaining at 30 uM after 1 hr by HPLC analysis; type: ADME, cell-based; details: read-out: Stability; in short: as §2
HCT-116 [14] = test: Cytotoxicity against human HCT116 cells at 1 to 100 uM after 12 hrs by MTT assay; type: functional, cell-based; in short: as §1
[15] = Solubility of the compound in DMEM cell-free cell culture medium up to 100 uM; type: physicochemical
In short: (§3)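 DMSO stocks ([…]–10 mM) were serially diluted into PBS pH 7.4 or DMEM with 10% FBS to final 0.5, 5, 25, 50, 100, 200 µM (2% DMSO) and 300 µM (3% DMSO). Solubility was judged by forward light scattering in a laser nephelometer.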

HCT-116 [16] = test: Drug metabolism in human HCT116 cells assessed as quercetin-glucuronide level at 30 uM after 12 hrs by HPLC analysis; type: ADME, cell-based; details: hct-116, 12 h; in short: as §2
HCT-116 [17] = test: Drug metabolism in human HCT116 cells assessed as quercetin-glucuronide level at 30 uM after 3 hrs by HPLC analysis; type: ADME, cell-based; details: hct-116, 3 h; in short: as §2
HCT-116 [18] = test: Drug metabolism in human HCT116 cells assessed as quercetin level at 30 uM after 1 hr by HPLC analysis; type: ADME, cell-based; details: hct-116, 1 h; in short: as §2
HCT-116 [19] = test: Drug metabolism in human HCT116 cells assessed as quercetin sulfate level at 30 uM after 1 hr by HPLC analysis; type: ADME, cell-based; details: hct-116, 1 h; in short: as §2
HCT-116 [20] = test: Drug metabolism in human HCT116 cells assessed as quercetin sulfate level at 30 uM after 6 hrs by HPLC analysis; type: ADME, cell-based; details: hct-116, 6 h; in short: as §2
MCF7 [21] = test: Metabolic stability in human MCF7 cells assessed as compound remaining at 30 uM after 12 hrs by HPLC analysis; type: ADME, cell-based; details: mcf7, 12 h; in short: as §2
MCF7 [22] = test: Drug metabolism in human MCF7 cells assessed as 7-O-POC-Q level at 30 uM after 3 hrs by HPLC analysis; type: ADME, cell-based; details: mcf7, 3 h; in short: as §2
[23] = Metabolic stability in human HCT116 cells assessed as compound remaining at 30 uM after 1 hr by HPLC analysis; type: ADME, cell-based, HCT-116; details: read-out: Stability; in short: as §2
[24] = Drug degradation in DMEM cell-free cell culture medium assessed as formation of 3-O-POC-Q at 50 uM after 24 hrs by HPLC analysis; type: physicochemical
In short: (§4)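 Conjugates diluted from a 10 mM DMSO stock to 50 µM final in cell-free culture medium (DMEM with 10% FBS), held at 37 °C. Samples were taken at 0, 1, 3, 6, 12, 24, 48 and 96 h, vortexed, and run on C18 reverse-phase HPLC with an acetonitrile/0.1% formic acid gradient at 1 mL/min, detected by UV at 340 nm.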

MCF7 [25] = test: Drug metabolism in human MCF7 cells assessed as quercetin level at 30 uM after 12 hrs by HPLC analysis; type: ADME, cell-based; details: mcf7, 12 h; in short: as §2
[26] = Metabolic stability in human MCF7 cells assessed as compound remaining at 30 uM after 6 hrs by HPLC analysis; type: ADME, cell-based; details: read-out: Stability; in short: as §2
[27] = Metabolic stability in human HCT116 cells assessed as compound remaining at 30 uM after 6 hrs by HPLC analysis; type: ADME, cell-based, HCT-116; details: read-out: Stability; in short: as §2
[28] = Solubility of the compound in PBS buffer at 0.5 to 300 uM; type: physicochemical; in short: as §3
MCF7 [29] = test: Drug metabolism in human MCF7 cells assessed as 7-O-POC-Q level at 30 uM after 6 hrs by HPLC analysis; type: ADME, cell-based; details: mcf7, 6 h; in short: as §2
[30] = Half life of the compound in DMEM cell-free cell culture medium at 50 uM by HPLC analysis; type: physicochemical; in short: as §4
HCT-116 [31] = test: Drug metabolism in human HCT116 cells assessed as quercetin level at 30 uM after 6 hrs by HPLC analysis; type: ADME, cell-based; details: hct-116, 6 h; in short: as §2
HCT-116 [32] = test: Drug metabolism in human HCT116 cells assessed as quercetin sulfate level at 30 uM after 12 hrs by HPLC analysis; type: ADME, cell-based; details: hct-116, 12 h; in short: as §2
[33] = Half life of the compound in PBS buffer at pH 7.4 at 50 uM by HPLC analysis; type: physicochemical
In short: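 Compound at 50 µM in PBS pH 7.4, incubated at 37 °C. Aliquots were drawn at 0, 1, 3, 6, 12, 24, 48 and 96 h and analysed by C18 reverse-phase HPLC with an acetonitrile/0.1% formic acid gradient, detected by UV at 340 nm.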

[34] = Metabolic stability in human HCT116 cells assessed as compound remaining at 30 uM after 12 hrs by HPLC analysis; type: ADME, cell-based, HCT-116; details: read-out: Stability; in short: as §2
[35] = Metabolic stability in human MCF7 cells assessed as compound remaining at 30 uM after 3 hrs by HPLC analysis; type: ADME, cell-based; details: read-out: Stability; in short: as §2
[36] = Metabolic stability in human HCT116 cells assessed as compound remaining at 30 uM after 3 hrs by HPLC analysis; type: ADME, cell-based, HCT-116; details: read-out: Stability; in short: as §2
HCT-116 [37] = test: Drug metabolism in human HCT116 cells assessed as quercetin level at 30 uM after 3 hrs by HPLC analysis; type: ADME, cell-based; details: hct-116, 3 h; in short: as §2
HCT-116 [38] = test: Drug metabolism in human HCT116 cells assessed as quercetin-glucuronide level at 30 uM after 6 hrs by HPLC analysis; type: ADME, cell-based; details: hct-116, 6 h; in short: as §2
[39] = Solubility of the compound in PBS buffer at 300 uM; type: physicochemical; in short: as §3
MCF7 [40] = test: Drug metabolism in human MCF7 cells assessed as quercetin-glucuronide level at 30 uM after 1 hr by HPLC analysis; type: ADME, cell-based; details: mcf7, 1 h; in short: as §2
[41] = Chemical stability of the compound in DMEM cell-free cell culture medium at 50 uM after 24 to 54 hrs by HPLC analysis; type: physicochemical; in short: as §4
HCT-116 [42] = test: Drug metabolism in human HCT116 cells assessed as quercetin level at 30 uM after 12 hrs by HPLC analysis; type: ADME, cell-based; details: hct-116, 12 h; in short: as §2

SMILES | Activity (MCF7 [1]) | Stability (MCF7 [3]) | Stability (MCF7 [4]) | Stability (MCF7 [6]) | Stability (HCT-116 [11]) | Stability (HCT-116 [12]) | remaining at 1 h, 30 µM [13] [%] | Activity (HCT-116 [14]) | solubility [15] | Stability (HCT-116 [16]) | Stability (HCT-116 [17]) | Stability (HCT-116 [18]) | Stability (HCT-116 [19]) | Stability (HCT-116 [20]) | Stability (MCF7 [21]) | remaining at 1 h, 30 µM [23] [%] | Stability (MCF7 [25]) | remaining at 6 h, 30 µM [26] [%] | remaining at 6 h, 30 µM [27] [%] | solubility [28] | other results
CC(C)OC(=O)OCOc1cc(O)c2c(=O)c(OCOC(=O)OC(C)C)c(-c3ccc(O)c(O)c3)oc2c1 | Active | Stable | Stable | Stable | Stable | Stable | 25 | Active | soluble | Stable | Stable | Stable | Stable | Stable | Stable | 64 | Stable | 1 | 20 | Insoluble | Stability (MCF7 [2]): Stable; Stability (HCT-116 [5]): Stable; Stability (MCF7 [7]): Stable; Stability (HCT-116 [8]): Stable; Stability (HCT-116 [9]): Stable; Stability (HCT-116 [10]): Stable; Stability (MCF7 [22]): Stable; Drug degradation [24]: Active; Stability (MCF7 [29]): Stable; half-life at 50 µM [30]: 24 h; Stability (HCT-116 [31]): Stable; Stability (HCT-116 [32]): Stable; half-life at 50 µM [33]: > 96 h; remaining at 12 h, 30 µM [34]: 3%; remaining at 3 h, 30 µM [35]: 6%; remaining at 3 h, 30 µM [36]: 47%; Stability (HCT-116 [37]): Stable; Stability (HCT-116 [38]): Stable
CC(C)OC(=O)OCOc1c(-c2ccc(O)c(O)c2)oc2cc(O)cc(O)c2c1=O | Active | Stable | Stable | Stable | Stable | Stable | 92 | inactive | soluble | Stable | Stable | Stable | Stable | Stable | Stable | 80 | Stable | 4 | 71 | soluble | solubility [39]: soluble; Stability (MCF7 [40]): Stable; Stability [41]: Stable; half-life at 50 µM [30]: 54 h; Stability (HCT-116 [31]): Stable; Stability (HCT-116 [32]): Stable; half-life at 50 µM [33]: > 96 h; remaining at 12 h, 30 µM [34]: 65%; remaining at 3 h, 30 µM [35]: 49%; remaining at 3 h, 30 µM [36]: 76%; Stability (HCT-116 [37]): Stable; Stability (HCT-116 [42]): Stable; Stability (HCT-116 [38]): Stable
